Data reported in ChEMBL document CHEMBL1817654, “Synthesis and protective effects of aralkyl alcoholic 2-acetamido-2-deoxy-β-D-pyranosides on hypoglycemia and serum limitation induced apoptosis in PC12 cell” (2011).
Active and inactive are the calls of the source. The rule behind the calls is not given here.

What was measured:
PC-12 [1] = assay: Neuroprotective activity in rat differentiated PC12 cells assessed protection against hypoglycemia and serum limitation-induced decrease in cell viability at 40 uM after 24 hrs by MTT assay; type: functional
Summary of the method: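 NGF-differentiated PC12 cells (50 ng/ml every other day, 6 days) pretreated with 8, 40 or 200 µM for 24 h. Insult: 24 h in glucose-free DMEM with 1% horse serum and 1% FBS, compound kept. MTT added to 0.5 mg/ml for 4 h at 37 °C, formazan dissolved in 20% SDS, absorbance read at 570 nm. Viability given as % of unstressed control. Three independent experiments, each in triplicate.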

PC-12 [2] = assay: Neuroprotective activity in rat differentiated PC12 cells assessed protection against hypoglycemia and serum limitation-induced apoptosis at 40 uM after 24 hrs by Hoechst 33342 staining analysis; type: functional
Summary of the method: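 PC12 cells kept in high-glucose DMEM with 10% horse serum and 5% FBS, differentiated with NGF (50 ng/ml) every other day for 6 days. Pretreated 24 h, then glucose-free DMEM with 1% horse and 1% fetal serum for 24 h with compound kept. Cells fixed in 4% paraformaldehyde, stained with Hoechst 33342 (5 µg/ml, 37 °C, 10 min). Condensed or fragmented nuclei counted under UV fluorescence as a fraction of total cells. Three independent experiments in triplicate.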

PC-12 [3] = assay: Neuroprotective activity in rat differentiated PC12 cells assessed protection against hypoglycemia and serum limitation-induced early stage of apoptosis at 40 uM after 24 hrs using annexin V/propidium iodide double staining by flow cytometry; type: functional
Summary of the method: (§1)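 Differentiated PC12 cells pretreated 24 h, then 24 h of glucose-free DMEM with 1% horse and 1% fetal serum. Harvested cells resuspended at 1 × 10⁶/ml in binding buffer (10 mM HEPES, 140 mM NaCl, 2.5 mM CaCl₂). FITC-annexin V and PI added, 15 min in the dark at room temperature, analysed by flow cytometry within 1 h. Three independent experiments in triplicate.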

PC-12 [4] = assay: Neuroprotective activity in rat differentiated PC12 cells assessed protection against hypoglycemia and serum limitation-induced late stage of apoptosis at 40 uM after 24 hrs using annexin V/propidium iodide double staining by flow cytometry; type: functional, cell-based; summary of the method: as §1
PC-12 [5] = assay: Neuroprotective activity in rat differentiated PC12 cells assessed reduction of hypoglycemia and serum limitation-induced caspase 3 activity at 40 uM after 24 hrs by colorimetric assay relative to control; type: functional
Summary of the method: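 Treatment: NGF-differentiated PC12 cells preincubated 24 h, then 24 h of hypoglycemia and serum limitation. Lysates spun at 12,000 g for 10 min, protein measured by Bradford. Lysate incubated with reaction buffer and Ac-DEVD-pNA (10 µl of a 2 mM stock) for 4 h at 37 °C. pNA release read at 405 nm, expressed as % of control.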

PC-12 [6] = assay: Neuroprotective activity in rat differentiated PC12 cells assessed reversal of hypoglycemia and serum limitation-induced mitochondrial membrane potential at 40 uM after 24 hrs using Rhodamine dye by confocal microscopic analysis; type: functional
Summary of the method: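 Differentiated PC12 cells given 24 h pretreatment, then 24 h in glucose-free DMEM with 1% horse serum and 1% FBS. Rhodamine 123 added to 2 µM final for 30 min at 37 °C. Cells fixed in 4% paraformaldehyde and imaged by confocal microscopy (ex 488, em 530 nm, ×400). Fluorescence intensity given as % of control. Three independent experiments in triplicate.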

Row | SMILES | Activity (PC-12 [1]) | Activity (PC-12 [2]) [%] | Activity (PC-12 [3]) [%] | Activity (PC-12 [4]) | fold change (FC) (PC-12 [5]) | Activity (PC-12 [6]) [%]
1 | CC(=O)N[C@H]1[C@H](OCCc2ccc(O)cc2)O[C@H](CO)[C@@H](O)[C@@H]1O | 65.36% |  |  |  |  | 
2 | COc1ccc(CCCO[C@@H]2O[C@H](CO)[C@@H](O)[C@H](O)[C@H]2NC(C)=O)cc1 | 80.41% | 7.12 | 15.51 | inactive | 1.69 | 79.05
3 | CC(=O)N[C@H]1[C@H](OCc2ccccc2)O[C@H](CO)[C@@H](O)[C@@H]1O | inactive |  |  |  |  | 
4 | CC(=O)N[C@H]1[C@H](OCCc2ccccc2)O[C@H](CO)[C@@H](O)[C@@H]1O | inactive |  |  |  |  | 
5 | COc1cc(CO[C@@H]2O[C@H](CO)[C@@H](O)[C@H](O)[C@H]2NC(C)=O)ccc1O | 65.9% |  |  |  |  | 
6 | OC[C@H]1O[C@@H](OCCc2ccc(O)cc2)[C@H](O)[C@@H](O)[C@@H]1O [SALIDROSIDE] | 65.62% | 8.31 | 17.56 | inactive | 1.97 | 71.43
7 | CC(=O)N[C@H]1[C@H](OCc2ccc(O)cc2)O[C@H](CO)[C@@H](O)[C@@H]1O | 60.65% |  |  |  |  | 
8 | COc1cc(CO[C@@H]2O[C@H](CO)[C@@H](O)[C@H](O)[C@H]2NC(C)=O)cc(OC)c1 | Active |  |  |  |  | 
9 | COc1cc(CCCO[C@@H]2O[C@H](CO)[C@@H](O)[C@H](O)[C@H]2NC(C)=O)ccc1O | 62.38% |  |  |  |  | 
10 | CC(=O)N[C@H]1[C@H](OCc2cccc(O)c2)O[C@H](CO)[C@@H](O)[C@@H]1O | Active |  |  |  |  | 
11 | COc1ccc(CCO[C@@H]2O[C@H](CO)[C@@H](O)[C@H](O)[C@H]2NC(C)=O)cc1 | 86.62% | 5.9 | 11.21 | inactive | 1.55 | 82.86
12 | CC(=O)N[C@H]1[C@H](OCCCc2ccc(O)cc2)O[C@H](CO)[C@@H](O)[C@@H]1O | Active |  |  |  |  | 
